Variants at the floor of the assay were thinned out.
B1: tRNA (parent)
chain: GUUCCGUUGGCGUAAUGGUAACGCGUCUCCCUCCUAAGGAGAAGACUGCGGGUUCGAGUCCCGUACGGAACG

Variants of: B1
Test: yeast fitness relative to wild type (ratio to wild type); higher = fitter; tRNA-Arg(CCU), competitive growth, 37 C, YPD
Procedure, shortened: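 Amplicons of the tRNA-Arg(CCU) gene were sequenced, 100-nucleotide paired-end, from the start population and from each end population of a pooled yeast competition. The competition, in six parallel replicates, lasted 24 hours in YPD at 37°C. Fitness relative to wild type was calculated from changes in genotype frequencies. Genotypes had to have ≥ 100 starting reads, and estimates < 0.5 were set to 0.5.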

Q: With GAUCCGUUGGCGUACUGGUAACGCGUCUCCCUCCUAAGGAGAAGACUGCGGGUUCGUGUCUCGUACGGAACG [U2A A15C A57U C61U] as the variant, how does the yeast fitness read?
A: 0.504

Q: With GAUCCGUUGGCGUCAUGGUAACGCGUCUCCCUCAUAAGGAGAAGACUGUGGGUUUGAGUCCCGUACGGCACG [U2A A14C C34A C49U C55U A69C] as the variant, how does the yeast fitness read?
A: ≤ 0.5

Q: For GAUCCGUUGGCGUAAUGGUAACGCGUCUCCCUCCUAAGGAGAAGCCUGCGGGUUCGAAUCUCGUACGGAACG [U2A A45C G58A C61U], which yeast fitness is on record?
A: ≤ 0.5

Q: For GAUUCGUGGGCGUAAUGGUAAGGCGUCUCCCUCCUAAGGAGAAGACAGCGGGUUCGAGUCCCGUACGGACCG [U2A C4U U8G C22G U47A A70C], which yeast fitness is on record?
A: ≤ 0.5

Q: For GAUCCGUUGGCGUAAUGGUACCGCGUCUUCCUCCUAAGGAGAAGACUGCGGGUUCCAGUCCCGUACGGAACG [U2A A21C C29U G56C], which yeast fitness is on record?
A: ≤ 0.5

Q: For GAUUCGUUGGCGUAAUGGUAACGCGUCUCCCUCCUAAGGAGAAGACUGCGGGUUCGUGUCCCGUACGGAACG [U2A C4U A57U], which yeast fitness is on record?
A: ≤ 0.5

Q: For GAUCCGUUGGCGUAGUGGUAACGCGUCUCCCUCCUAAGGAGAAGUCUACGGGUUCGAGUCCCGUAGGGAACG [U2A A15G A45U G48A C66G], which yeast fitness is on record?
A: ≤ 0.5

Q: With GAUCCGUUGGCGUAAUGGUUACGCGUCUCCCUCCUAAGGAGAAGCCUGCGGGUUCGAGUCCCGUACGGAACG [U2A A20U A45C] as the variant, how does the yeast fitness read?
A: 0.728

Q: For GAUCCGUUGGCGUAAUGGUAACGCGUCUCCCUCCUAAGGAGACGACUGCGGGUUCGAGUCCCGUACGGAACG [U2A A43C], which yeast fitness is on record?
A: 0.893

Q: With GAUCCGUUGGCGUAAUGGUACCGCGUCUUCCUCCUAAGGAGAAGACUGCGGGUUCGAGUCCCGUACGGAACG [U2A A21C C29U] as the variant, how does the yeast fitness read?
A: ≤ 0.5

Q: Which yeast fitness does the source give for GAUCCGUUGGCGUAAUGGUAACGCGUCUCCCUCCUAAGGUGAAGACUGCGGGUUCGAGUCCCGUACGGAUCG [U2A A40U A70U] here?
A: 0.696

Q: Which yeast fitness does the source give for GAUCCGUUGGCGUAAUGGUAACGCGUCUCCCUCCUAAGGAGAAGACUGCGGGUUCGUGUCCCGUUCGGAACG [U2A A57U A65U] here?
A: ≤ 0.5

Q: Which yeast fitness does the source give for GAUUCGUUGCCGUAAUGGUAACGCGUCUCCCUCCUAAGGAGAAGACUGCGGGUUCGAGUCCCGUACGGAACG [U2A C4U G10C] here?
A: 0.522

Q: Which yeast fitness does the source give for GAUGCGUUGGCGUAAUGGUAACGCGUCUCCCUCCUAAGGAAAAGACUGCGGGUUAGAGUCCCGUACGGAACG [U2A C4G G41A C55A] here?
A: ≤ 0.5

Q: With GAUAGGUUGGCGUAAUGGUAACGCGUCUCCCUCCUGAGGAGAAGACUGCGGGUUCGAGUCCCGUACAGAACG [U2A C4A C5G A36G G67A] as the variant, how does the yeast fitness read?
A: ≤ 0.5

Q: For GAUCCGUUGGCGUAUUGGUAAAGCGUCUCCCUCCUAAGGAGAAGGAUGCGGGCUCGAGUCCCGUACGGAACG [U2A A15U C22A A45G C46A U53C], which yeast fitness is on record?
A: 0.589

Q: Which yeast fitness does the source give for GAUCCGUUGGCGUAAUGGUAACGCGUCUCCCUCCUACGGACAAGACUGCGGGUUCGAGUCCCGUAAGGAACG [U2A A37C G41C C66A] here?
A: ≤ 0.5

Q: With GAUCCGUUGGCGUAAUGGUACCGCGUCUUCCUCCUAAGGAGAAGACUGCGGGUUCGCGUCCCGUACGGAACG [U2A A21C C29U A57C] as the variant, how does the yeast fitness read?
A: 0.583

Q: For GAUACGUUGGCAUAAUGGUAACGCGUCUCCCUUCUAAGAAGAAGACUGCGGGUUCGAGUCCCGAACGGACCG [U2A C4A G12A C33U G39A U64A A70C], which yeast fitness is on record?
A: ≤ 0.5

Q: With GAUCCGUUGGCGUACUGGUAACGCGUCUCCCUCCUAAGGAGAAGACUGCGGGUUCGACUCCCGCACGGAACG [U2A A15C G58C U64C] as the variant, how does the yeast fitness read?
A: 0.53

Q: With GAUCCGUUGGCGUAAUGGUAACGCGUCUCCCUCCUAAGGAGAAGACUGCGGGUUCGGGUCCCGUACGGAACG [U2A A57G] as the variant, how does the yeast fitness read?
A: 0.897

Q: Which yeast fitness does the source give for GAUCCGUUGGCGUAAUGGUUACGCGUCUCCCUCUUAAGGAGAAGACUGCGAGUUCGAGUCCCGUACGGAACG [U2A A20U C34U G51A] here?
A: ≤ 0.5

Q: Which yeast fitness does the source give for GAUCCGUUGGCGUAAUGGUAACGCGUCUCCCUCCUGAGGAGAAGCCUGCGGGUUCGAGUCCCGUACGCAACG [U2A A36G A45C G68C] here?
A: ≤ 0.5

Q: For GAUCCGUUGGCGUUAUGGUAGCGCGUCUCCCUCCUAAGGAGAAGAGUGCGGGUUCGUGUCCCGUACGGCACG [U2A A14U A21G C46G A57U A69C], which yeast fitness is on record?
A: ≤ 0.5

Q: For GAUCCGUUGGCGUAAUGGUAACGCGUCUCCCUCCUGAGGAGAAGACUGAGGGUUCGAGUCUCGUACGGAACG [U2A A36G C49A C61U], which yeast fitness is on record?
A: ≤ 0.5

Q: For GAUAGGUUGGCGUAAUGGUAACGCGUCUCCCUCCUAAGGAGAAGACUGCGGGUUCGAGUCCCGUGCGGAACG [U2A C4A C5G A65G], which yeast fitness is on record?
A: ≤ 0.5

Q: With GAUCCGUUGGCGUAAUGGUAGCGCGUCUCCCUCCUAAGGAGAAGACUGCGGGUUCGAGUCCCGUACGGAACG [U2A A21G] as the variant, how does the yeast fitness read?
A: 1.04

Q: Which yeast fitness does the source give for GAUCCGUUGGCGUAAUGGUAACGCGUCUCCCUCCUAUGGAGAAGACUGCGGGUUCGAGUCCCGUACGGACCG [U2A A37U A70C] here?
A: 0.688

Q: With GAUCCGUUGGCGUAAUGGUCACGCGUCUCCCUGCUAAGGAGAAGAUUGCGGGUUCGAGUCCCGUACGGAACG [U2A A20C C33G C46U] as the variant, how does the yeast fitness read?
A: ≤ 0.5

Q: Which yeast fitness does the source give for GAUCCGUUGGCGUCAUGGUAACGCGUCUCCCUCCUACGGAGAAGACUGCGGGUUCGAGUCCCGUACGGAACG [U2A A14C A37C] here?
A: ≤ 0.5

Q: For GAUCCGUUGGCGUAAUGGUAGCGCGUCUCCCUUCUAAGGAGAAGACUGCGCGUUCGAGUCCCGUACGGAACG [U2A A21G C33U G51C], which yeast fitness is on record?
A: ≤ 0.5

Q: With GAUCCGUUGGCGUAAUGGUACAGCGUCUUCCUCCUAAGGAGAAGACUGGGGGUUCGAGUCCCGUACGGAACG [U2A A21C C22A C29U C49G] as the variant, how does the yeast fitness read?
A: ≤ 0.5

Q: For GAUCCGUUGGCGUAAUGGUACCGCGUCUCCCUCCUAAGAAGAAGACUGCGGCUUCGAGUCCUGUACGGAACG [U2A A21C G39A G52C C62U], which yeast fitness is on record?
A: ≤ 0.5

Q: For GAUCCGUUGGCGUAAUGGUCACGCGUCUCCCUGCUAAGGAGAAGAUUGCGGGUUCGAGUCCCGUACGGAGCG [U2A A20C C33G C46U A70G], which yeast fitness is on record?
A: ≤ 0.5

Q: Which yeast fitness does the source give for GAUCCGUUGGCGUAAUGGUAACGCGUCUCCCUCCUAAGGUGAAGACUGCGGGUUCGAGUCCCGUACGGAACG [U2A A40U] here?
A: 0.796

Q: Which yeast fitness does the source give for GAUAGGUUGGCGUAAUGGUAACGCGUCUCCCUCCUGAGGAGAAGACUGCGGGUUCGAGUCCCGUACGGAACG [U2A C4A C5G A36G] here?
A: 0.524

Q: For GAUACGUUGGCGUAAUGGUAACGCGUCUCCCUCCUAAGGAGAAGACUGCGGGUUCGAGUCCCGUACGGAACG [U2A C4A], which yeast fitness is on record?
A: 0.914

Q: Which yeast fitness does the source give for GAUCCGUUGGCGUAAUGGUGACGCGUCUCCCUCCUAAGGAGAAGACUGCGGGUUCGAGUCCCGUACAGAACG [U2A A20G G67A] here?
A: 0.584

— the RNAGym collection of RNA variant scans (doi:10.1126/science.aae0568)
